Reference: ChEMBL document CHEMBL3124843, “Synthesis, cytostatic, antimicrobial, and anti-HCV activity of 6-substituted 7-(het)aryl-7-deazapurine ribonucleosides” (J Med Chem, 2014)
The source made the active and inactive calls. How the calls were made is not given here.

Assays:
HL-60 = experiment: Antiproliferative activity against human HL60 cells after 72 hrs by XTT assay; assay type: functional, cell-based; details: HL-60, 72 h
How it was run: (§1)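 Antiproliferative test on HL-60 promyelocytic leukemia and HeLa S3 cervical carcinoma cells growing in liquid suspension.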

Staphylococcus aureus [1] = experiment: Antibacterial activity against methicillin-resistant Staphylococcus aureus MRSA 4591 after 24 hrs; assay type: functional, organism-based
Hepatitis C virus [2] = experiment: Antiviral activity against Hepatitis C virus subtype 2a infected in human HuH7 cells; assay type: functional, organism-based, Hepacivirus hominis; details: genotype 2a, Huh-7
Hepatitis C virus [3] = experiment: Antiviral activity against Hepatitis C virus subtype 1b infected in human HuH7 cells; assay type: functional, organism-based, Hepacivirus hominis; details: genotype 1b, Huh-7
[4] = Antiproliferative activity against human HeLaS3 cells after 72 hrs by XTT assay; assay type: functional, cell-based; details: HeLa S3, 72 h; how it was run: as §1
MRC5 = experiment: Cytostatic activity against human MRC5 cells after 72 hrs by MTT assay; assay type: ADME, cell-based; details: MRC5, 72 h
How it was run: (§2)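 IC50 is the concentration that cuts cell growth by 50%, read by quantitative metabolic MTT staining after a 3-day treatment. The resistant sublines were made by raising the concentration of the cytotoxic drug step by step. CEM-DNR-bulk (daunorubicin-selected) stably overexpresses mrp-1. K562-TAX (paclitaxel-selected) expresses only mdr-1. HCT116p53−/− carries null p53 alleles. BJ and MRC-5 are nonmalignant fibroblasts.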

[5] = Cytotoxicity against human HuH7 cells infected with Hepatitis C virus subtype 1b; assay type: cell-based, Huh-7
Staphylococcus aureus [6] = experiment: Antibacterial activity against Staphylococcus aureus CCM 3953 after 24 hrs; assay type: functional, organism-based
[7] = test system: Staphylococcus haemolyticus; experiment: Antibacterial activity against methicillin-resistant Staphylococcus haemolyticus A/16568 after 24 hrs; assay type: functional, organism-based
HCT-116 [8] = experiment: Cytostatic activity against human HCT116 cells after 72 hrs by MTT assay; assay type: functional, cell-based; details: HCT-116, 72 h; how it was run: as §2
Candida parapsilosis = experiment: Antifungal activity against Candida parapsilosis after 48 hrs; assay type: functional, organism-based
Pseudomonas aeruginosa [9] = experiment: Antibacterial activity against multi-resistant Pseudomonas aeruginosa A/16575 after 24 hrs; assay type: functional, organism-based
[10] = Cytostatic activity against human CEM-DNR-bulk cells after 72 hrs by MTT assay; assay type: functional, cell-based; how it was run: as §2
K562 [11] = experiment: Cytostatic activity against paclitaxel-resistant human K562 cells after 72 hrs by MTT assay; assay type: functional, cell-based; details: K562, 72 h; how it was run: as §2
A549 = experiment: Cytostatic activity against human A549 cells after 72 hrs by MTT assay; assay type: functional, cell-based; details: A549, 72 h; how it was run: as §2
Candida tropicalis = experiment: Antifungal activity against Candida tropicalis after 48 hrs; assay type: functional, organism-based
Pichia kudriavzevii = experiment: Antifungal activity against Candida crusei after 48 hrs; assay type: functional, organism-based
Pseudomonas aeruginosa [12] = experiment: Antibacterial activity against Pseudomonas aeruginosa CCM 3955 after 24 hrs; assay type: functional, organism-based
HCT-116 [13] = experiment: Cytostatic activity against p53-deficient human HCT116 cells after 72 hrs by MTT assay; assay type: functional, cell-based; details: HCT-116, 72 h; how it was run: as §2
BJ = experiment: Cytostatic activity against human BJ cells after 72 hrs by MTT assay; assay type: ADME, cell-based; how it was run: as §2
K562 [14] = experiment: Cytostatic activity against human K562 cells after 72 hrs by MTT assay; assay type: functional, cell-based; details: K562, 72 h; how it was run: as §2
HepG2 = experiment: Antiproliferative activity against human HepG2 cells after 72 hrs by XTT assay; assay type: functional, cell-based; details: HepG2, 72 h
Escherichia coli [15] = experiment: Antibacterial activity against multi-resistant Escherichia coli C/16702 after 24 hrs; assay type: functional, organism-based
CCRF-CEM = experiment: Cytostatic activity against human CCRF-CEM cells after 72 hrs by MTT assay; assay type: functional, cell-based; how it was run: as §2
[16] = Cytotoxicity against human HuH7 cells infected with Hepatitis C virus subtype 2a; assay type: cell-based, Huh-7
Candida albicans = experiment: Antifungal activity against Candida albicans after 48 hrs; assay type: functional, organism-based
Enterococcus faecalis = experiment: Antibacterial activity against Enterococcus faecalis CCM 4224 after 24 hrs; assay type: functional, organism-based
Escherichia coli [17] = experiment: Antibacterial activity against Escherichia coli CCM 3954 after 24 hrs; assay type: functional, organism-based

Row | Structure (SMILES) | IC50 (HL-60) | Activity (Staphylococcus aureus [1]) | EC50 (Hepatitis C virus [2]) | EC50 (Hepatitis C virus [3]) | IC50 [4] | IC50 (MRC5) | CC50 [5] | Activity (Staphylococcus aureus [6]) | Activity [7] | IC50 (HCT-116 [8]) | Activity (Candida parapsilosis) | Activity (Pseudomonas aeruginosa [9]) | IC50 [10] | IC50 (K562 [11]) | IC50 (A549) | Activity (Candida tropicalis) | Activity (Pichia kudriavzevii) | Activity (Pseudomonas aeruginosa [12]) | IC50 (HCT-116 [13]) | IC50 (BJ) | also measured
1 | CNc1ncnc2c1c(-c1ccoc1)cn2[C@@H]1O[C@H](CO)[C@@H](O)[C@H]1O | > 15 µM | inactive | > 44 µM | 35.9 µM | > 20 µM | > 100 µM | > 44 µM | inactive | inactive | > 20 µM | inactive | inactive | > 20 µM | > 20 µM | > 20 µM | inactive | inactive | inactive | > 20 µM | 96.3 µM | IC50 (K562 [14]): > 20 µM; IC50 (HepG2): > 20 µM; Activity (Escherichia coli [15]): inactive; IC50 (CCRF-CEM): > 20 µM; CC50 [16]: > 44 µM; Activity (Candida albicans): inactive; Activity (Enterococcus faecalis): inactive; Activity (Escherichia coli [17]): inactive
2 | CNc1ncnc2c1c(I)cn2[C@@H]1O[C@H](CO)[C@@H](O)[C@H]1O | > 20 µM | inactive | > 44 µM | > 44 µM | > 20 µM | > 100 µM | > 44 µM | inactive | inactive | > 100 µM | inactive | inactive | > 20 µM | > 20 µM | > 100 µM | inactive | inactive | inactive | > 100 µM | > 100 µM | IC50 (K562 [14]): > 100 µM; IC50 (HepG2): > 20 µM; Activity (Escherichia coli [15]): inactive; IC50 (CCRF-CEM): > 100 µM; CC50 [16]: > 44 µM; Activity (Candida albicans): inactive; Activity (Enterococcus faecalis): inactive; Activity (Escherichia coli [17]): inactive
3 | Cc1ncnc2c1c(-c1ccccc1)cn2[C@@H]1O[C@H](CO)[C@@H](O)[C@H]1O | > 20 µM | inactive | > 44 µM | 34.8 µM | > 20 µM | > 100 µM | > 44 µM | inactive | inactive | > 100 µM | inactive | inactive | > 20 µM | > 20 µM | > 20 µM | inactive | inactive | inactive | 95.3 µM | > 100 µM | IC50 (K562 [14]): > 20 µM; IC50 (HepG2): > 20 µM; Activity (Escherichia coli [15]): inactive; IC50 (CCRF-CEM): > 20 µM; CC50 [16]: > 44 µM; Activity (Candida albicans): inactive; Activity (Enterococcus faecalis): inactive; Activity (Escherichia coli [17]): inactive
4 | CSc1ncnc2c1c(-c1ccoc1)cn2[C@@H]1O[C@H](CO)[C@@H](O)[C@H]1O | 0.36 µM | inactive | > 44 µM | 4.72 µM | 5.39 µM | > 100 µM | > 44 µM | inactive | inactive | 0.04 µM | inactive | inactive | > 20 µM | 3.25 µM | 0.28 µM | inactive | inactive | inactive | 0.1 µM | 98.8 µM | IC50 (K562 [14]): 0.06 µM; IC50 (HepG2): > 15 µM; Activity (Escherichia coli [15]): inactive; IC50 (CCRF-CEM): 14.2 µM; CC50 [16]: > 44 µM; Activity (Candida albicans): inactive; Activity (Enterococcus faecalis): inactive; Activity (Escherichia coli [17]): inactive
5 | C#Cc1cn([C@@H]2O[C@H](CO)[C@@H](O)[C@H]2O)c2nc(N)nc(OC)c12 | > 20 µM | inactive | > 44 µM | > 44 µM | > 20 µM | > 100 µM | > 44 µM | inactive | inactive | > 20 µM | inactive | inactive | > 20 µM | > 20 µM | > 100 µM | inactive | inactive | inactive | > 20 µM | > 100 µM | IC50 (K562 [14]): > 20 µM; IC50 (HepG2): > 20 µM; Activity (Escherichia coli [15]): inactive; IC50 (CCRF-CEM): > 100 µM; CC50 [16]: > 44 µM; Activity (Candida albicans): inactive; Activity (Enterococcus faecalis): inactive; Activity (Escherichia coli [17]): inactive
6 | O=c1[nH]cnc2c1c(-c1cc3ccccc3o1)cn2[C@@H]1O[C@H](CO)[C@@H](O)[C@H]1O | > 20 µM | inactive | 17.4 µM | 7.21 µM | > 20 µM | > 100 µM | > 44 µM | inactive | inactive | > 20 µM | inactive | inactive | > 20 µM | > 20 µM | > 20 µM | inactive | inactive | inactive | > 20 µM | 62.7 µM | IC50 (K562 [14]): > 20 µM; IC50 (HepG2): > 20 µM; Activity (Escherichia coli [15]): inactive; IC50 (CCRF-CEM): > 20 µM; CC50 [16]: > 44 µM; Activity (Candida albicans): inactive; Activity (Enterococcus faecalis): inactive; Activity (Escherichia coli [17]): inactive
